Data published in ChEMBL document CHEMBL4043304, “Synthesis and Evaluation of Hydrogen Peroxide Sensitive Prodrugs of Methotrexate and Aminopterin for the Treatment of Rheumatoid Arthritis” (J Med Chem, 2018).
In brackets after ≈: the same amount, converted by molar mass. Activity calls are given as the source filed them. No cut-off for these calls is given here.

Columns and labels:
[1] = Prodrug activation in DMSO/PBS mixture assessed as formation of aminopterin at 50 uM measured within 2 hrs in presence of 0.5 mM H2O2 by RP-UPLC-MS method
Procedure, shortened: (§1)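 50 µM prodrug in 30% DMSO/PBS pH 7.4 at 37 °C with diclofenac internal standard. Started with H2O2 at 0.5 mM final. Sampled 5 min to 4 h (some compounds to 48 h). RP-UPLC-UV at 306 nm. No-H2O2 control run in parallel. Triplicate.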

[2] = Prodrug activation in DMSO/PBS mixture assessed as formation of (S)-dimethyl 2-(4-((2,4-diaminopteridin-6-yl)methylamino)benzamido)pentanedioate at 50 uM measured within 2 hrs in presence of 0.5 mM H2O2 by RP-UPLC-MS method; procedure, shortened: as §1
[3] = Prodrug activation in DMSO/PBS mixture assessed as formation of (S)-dimethyl 2-(4-(((2,4-diaminopteridin-6-yl)methyl)(4-hydroxybenzyl)amino)benzamido)pentanedioate at 50 uM measured within 2 hrs in presence of 0.5 mM H2O2 by RP-UPLC-MS method; procedure, shortened: as §1
[4] = Kinetic solubility of the compound in DMSO/PBS mixture after 20 hrs by RP-UPLC-UV method; assay type: physicochemical
Procedure, shortened: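 100 µM compound in 1% DMSO/PBS pH 7.4, shaken 20 h at 37 °C. Centrifuged to remove insoluble material; supernatant quantified by RP-UPLC-UV at 306 nm. Triplicate.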

[5] = Prodrug activation in DMSO/PBS mixture assessed as formation of (S)-dimethyl 2-(4-((2,4-diaminopteridin-6-yl)methylamino)benzamido)pentanedioate at 50 uM after 2 hrs in presence of 0.5 mM H2O2 by RP-UPLC-MS method
[6] = Prodrug activation in DMSO/PBS mixture assessed as formation of Dimethyl (4-(((2,4-Diaminopteridin-6-yl)methyl)(methyl)amino)-benzoyl)-L-glutamate at 50 uM after <3 hrs in presence of 0.5 mM H2O2 by RP-UPLC-MS method; procedure, shortened: as §1
NCI-H460 [7] = assay: Cytotoxicity against human NCI-H460 cells assessed as decrease in cell viability after 48 hrs by MTS assay; assay type: functional, cell-based
Procedure, shortened: (§2)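 MCF-7 (DMEM) or NCI-H460 (RPMI), 10% FBS, seeded at 10^4 or 7×10^3 cells/well respectively and attached for 24 h. Exposed to serial compound concentrations for 48 h, then MTS read at 490 nm. DMSO ≤0.4% matched controls. Triplicate. IC50 by non-linear regression.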

MCF7 [8] = assay: Cytotoxicity against human MCF7 cells assessed as decrease in cell viability after 48 hrs by MTS assay; assay type: functional, cell-based; procedure, shortened: as §2
Mus musculus [9] = assay: Antiarthritic activity in collagen-induced DBA/1J mouse arthritis model assessed as decrease in incidence of arthritis at 6.8 mg/kg, ip administered daily for 2 weeks starting on day 27 post first immunization measured thrice per week during compound dosing relative to control; assay type: functional, organism-based
Procedure, shortened: (§3)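 Male DBA/1J mice, 8–9 weeks. CIA induced by intradermal/subcutaneous tail-base immunization with 100 µg chicken type-II collagen in CFA on day -1, boosted with 50 µg on day 21. From day 27, i.p. dosing once daily for 14 days in 2% DMSO/PBS vehicle, n = 8 per group. Three times weekly, blinded limb scoring (0–15 per limb, max 60) and body weight. Reported as mean ± SEM; one-tailed Mann-Whitney test.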

Mus musculus [10] = assay: Antiarthritic activity in collagen-induced DBA/1J mouse arthritis model assessed as reduction of macroscopic score at 6.8 mg/kg, ip administered daily for 2 weeks starting on day 27 post first immunization measured thrice per week during compound dosing relative to control; assay type: functional, organism-based; procedure, shortened: as §3
Mus musculus [11] = assay: Toxicity in collagen-induced DBA/1J mouse arthritis model assessed as decrease in body weight at 6.8 mg/kg, ip administered daily for 2 weeks starting on day 27 post first immunization measured up to day 33; assay type: organism-based; conditions: in vivo, 336 h; procedure, shortened: as §3
Mus musculus [12] = assay: Antiarthritic activity in collagen-induced DBA/1J mouse arthritis model assessed as decrease in incidence of arthritis at 7 mg/kg, ip administered daily for 2 weeks starting on day 27 post first immunization measured thrice per week during compound dosing relative to control; assay type: functional, organism-based
Procedure, shortened: (§4)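 Male DBA/1J mice (8–9 wk, n = 8/group). Arthritis induced by intradermal tail-base immunization with 100 µg chicken type-II collagen in CFA on day −1, with a 50 µg boost on day 21. Daily i.p. dosing in 2% DMSO/PBS for 14 days from day 27. Blinded scoring three times weekly, 0–15 per limb (max 60). Vehicle group as control. Mann-Whitney test.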

Mus musculus [13] = assay: Antiarthritic activity in collagen-induced DBA/1J mouse arthritis model assessed as reduction of macroscopic score at 7 mg/kg, ip administered daily for 2 weeks starting on day 27 post first immunization measured thrice per week during compound dosing relative to control; assay type: functional, organism-based; procedure, shortened: as §4
Mus musculus [14] = assay: Toxicity in collagen-induced DBA/1J mouse arthritis model assessed as decrease in body weight at 7 mg/kg, ip administered daily for 2 weeks starting on day 27 post first immunization measured thrice per week during compound dosing; assay type: organism-based; conditions: in vivo, 336 h
Procedure, shortened: (§5)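 CIA in male DBA/1J mice (8–9 wk, n = 8/group) from chicken type-II collagen/CFA immunization (day −1, boost day 21). Daily i.p. dosing in 2% DMSO/PBS for 14 days starting day 27. Body weight recorded three times weekly as a general-health indicator, compared with vehicle. Data are mean ± SEM.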

[15] = Prodrug activation in DMSO/PBS mixture assessed as formation of aminopterin at 50 uM after <3 hrs in presence of 0.5 mM H2O2 by RP-UPLC-MS method; procedure, shortened: as §1
[16] = Prodrug activation in DMSO/PBS mixture assessed as formation of aminopterin at 100 uM after 2 to 48 hrs in presence of 0.25 to 10 mM H2O2 […]
[17] = Prodrug activation in DMSO/PBS mixture assessed as formation of (S)-2-(4-(((2,4-diaminopteridin-6-yl)methyl)(4-hydroxybenzyl)amino)benzamido)pentanedioic acid at 50 uM measured within 2 hrs in presence of 0.5 mM H2O2 by RP-UPLC-MS method; procedure, shortened: as §1
[18] = Half life in PBS/DMSO mixture at pH 7.4 by RP-UPLC-UV method; assay type: physicochemical
[19] = Half life in SGF by RP-UPLC-UV method; assay type: physicochemical
Procedure, shortened: (§6)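 SGF or SIF (SIF adjusted to pH 7.5) dosed from a 10 mM DMSO stock. Incubated at 37 °C and sampled at 0, 1, 2, 4 and 24 h. Run in triplicate.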

[20] = Half life in SIF by RP-UPLC-UV method; assay type: physicochemical; procedure, shortened: as §6
[21] = Half life in human plasma at 20 uM by RP-UPLC-UV method; assay type: ADME, cell-free
Procedure, shortened: (§7)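 Reconstituted lyophilized human or mouse plasma mixed about 1:1 with PBS and pre-warmed to 37 °C. Compound added to 20 µM final. […] Procaine (human) and diltiazem (mouse) as controls.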

[22] = Half life in mouse plasma at 20 uM by RP-UPLC-UV method; assay type: ADME, cell-free; procedure, shortened: as §7
[23] = Intrinsic clearance in human liver microsomes at 10 uM after 5 to 60 mins by RP-UPLC-UV method; assay type: ADME, microsome; conditions: read-out: CLH
Procedure, shortened: (§8)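 Pooled male liver microsomes (human, or CD-1 mouse) in PBS at 37 °C with 10 µM compound. Reaction started with NADPH. Aliquots taken 0–60 min (mouse also 120 and 240 min) and quenched with cold MeCN/diclofenac. Read by RP-UPLC-UV, ln[C] vs time, first order. No-NADPH control run; verapamil (human) or diphenhydramine (mouse) as reference.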

[24] = Intrinsic clearance in CD1 mouse liver microsomes at 10 uM after 5 to 240 mins by RP-UPLC-UV method; assay type: ADME, microsome; conditions: read-out: CLH; procedure, shortened: as §8
[25] = Chemical stability in PBS/DMSO mixture at pH 7.4 after 24 hrs by RP-UPLC-UV method; assay type: physicochemical; conditions: read-out: Stability
[26] = Metabolic stability in human plasma at 20 uM after 24 hrs by RP-UPLC-UV method; assay type: ADME, cell-free; conditions: read-out: Stability; procedure, shortened: as §7
[27] = Metabolic stability in mouse plasma at 20 uM after 8 hrs by RP-UPLC-UV method; assay type: ADME, cell-free; conditions: read-out: Stability; procedure, shortened: as §7
NCI-H460 [28] = assay: Cytotoxicity against human NCI-H460 cells assessed as decrease in cell viability preincubated with H2O2 for 24 hrs followed by cell addition measured after 48 hrs by MTS assay; assay type: functional, cell-based
Procedure, shortened: (§9)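 Compound pre-activated at 125 µM with 1.25 mM H2O2 in DMSO:PBS 1:1, 24 h at 21 °C. Then added to MCF-7 or NCI-H460 cells (24 h attached) for 48 h. Final H2O2 <10 µM. MTS read at 490 nm. Triplicate. IC50 by non-linear regression.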

MCF7 [29] = assay: Cytotoxicity against human MCF7 cells assessed as decrease in cell viability preincubated with H2O2 for 24 hrs followed by cell addition measured after 48 hrs by MTS assay; assay type: functional, cell-based; procedure, shortened: as §9
Mus musculus [30] = assay: Antiarthritic activity in collagen-induced DBA/1J mouse arthritis model assessed as decrease in incidence of arthritis at 8.8 mg/kg, ip administered daily for 2 weeks starting on day 27 post first immunization measured thrice per week during compound dosing relative to control; assay type: functional, organism-based; procedure, shortened: as §4
Mus musculus [31] = assay: Antiarthritic activity in collagen-induced DBA/1J mouse arthritis model assessed as reduction of macroscopic score at 8.8 mg/kg, ip administered daily for 2 weeks starting on day 27 post first immunization measured thrice per week during compound dosing relative to control; assay type: functional, organism-based; procedure, shortened: as §4
Mus musculus [32] = assay: Toxicity in collagen-induced DBA/1J mouse arthritis model assessed as decrease in body weight at 8.8 mg/kg, ip administered daily for 2 weeks starting on day 27 post first immunization measured thrice per week during compound dosing; assay type: organism-based; conditions: in vivo, 336 h; procedure, shortened: as §5

COC(=O)CC[C@H](NC(=O)c1ccc(N(Cc2ccc(B(O)O)cc2)Cc2cnc3nc(N)nc(N)c3n2)cc1)C(=O)OC
Drug metabolism [1]: Metabolite not detected | Drug metabolism [2]: Metabolite not detected | Drug metabolism [3]: Metabolite detected | solubility kinetic at 20 h ([4]; read-out: Kinetic_solubility): 4.1 µM (≈ 2.47 µg/mL) | Drug metabolism [5]: Metabolite detected

COC(=O)CC[C@H](NC(=O)c1ccc(N(C)Cc2cnc3nc(N)nc(NC(=O)OCc4ccc(B(O)O)c(F)c4)c3n2)cc1)C(=O)OC
Drug metabolism [6]: > 95% | solubility kinetic at 20 h [4]: 4.6 µM (≈ 3.12 µg/mL)

Nc1nc(N)c2nc(CNc3ccc(C(=O)N[C@@H](CCC(=O)O)C(=O)O)cc3)cnc2n1 [AMINOPTERIN]
solubility kinetic at 20 h ([4]; read-out: Kinetic_solubility): > 1000 µM | Activity (NCI-H460 [7]): Active | Activity (MCF7 [8]): Active | Activity (Mus musculus [9]): Active | Activity (Mus musculus [10]): Active | Activity (Mus musculus [11]): Toxic

COC(=O)CC[C@H](NC(=O)c1ccc(N(C)Cc2cnc3nc(N)nc(NC(=O)OCc4ccc(B(O)O)cc4)c3n2)cc1)C(=O)OC
Drug metabolism [6]: > 95% | solubility kinetic at 20 h ([4]; read-out: Kinetic_solubility): 3 µM (≈ 1.98 µg/mL)

CN(Cc1cnc2nc(N)nc(N)c2n1)c1ccc(C(=O)N[C@@H](CCC(=O)O)C(=O)O)cc1 [METHOTREXATE]
solubility kinetic at 20 h ([4]; read-out: Kinetic_solubility): 2140 µM (≈ 971 µg/mL) | Activity (NCI-H460 [7]): Active | Activity (MCF7 [8]): Active | Activity (Mus musculus [12]): Active | Activity (Mus musculus [13]): Active | Activity (Mus musculus [14]): Toxic

COC(=O)CC[C@H](NC(=O)c1ccc(N(C)Cc2cnc3nc(N)nc(NC(=O)OCc4ccc(B(O)O)c(C)c4)c3n2)cc1)C(=O)OC
Drug metabolism [6]: > 95%

Nc1nc(N)c2nc(CN(Cc3ccc(B(O)O)cc3)c3ccc(C(=O)N[C@@H](CCC(=O)O)C(=O)O)cc3)cnc2n1
Drug metabolism [15]: Metabolite detected | Drug metabolism [16]: Metabolite detected | Drug metabolism [1]: Metabolite not detected | Drug metabolism [2]: Metabolite not detected | Drug metabolism [17]: Metabolite detected | solubility kinetic at 20 h ([4]; read-out: Kinetic_solubility): 83 µM (≈ 47.7 µg/mL) | half-life [18]: 24 days | half-life [19]: 32.1 days | half-life [20]: 36.1 days | half-life at 20 µM [21]: 2.33 days | half-life at 20 µM [22]: 2.62 days | microsomal CLint at 10 µM [23]: 1.2 µL/min/mg | microsomal CLint at 10 µM [24]: 2.6 µL/min/mg | remaining at 24 h [25]: > 90% | remaining at 24 h, 20 µM [26]: 82% | remaining at 8 h, 20 µM [27]: 91% | Activity (NCI-H460 [7]): inactive | Activity (MCF7 [8]): inactive | Activity (NCI-H460 [28]): Active | Activity (MCF7 [29]): Active | Activity (Mus musculus [30]): Active | Activity (Mus musculus [31]): Active | Activity (Mus musculus [32]): Non-Toxic
